Assay outcomes from PubChem BioAssay.
Shown are actives, neighbours in structure and some others; about 3% of the full set was active somewhere.
HSF1 activator – increases HSF-1 driven luciferase reporter signal. activation, % at 9 µM. hit rate 1.7% among 300,000. NIH3T3-HGL HSF-1 luciferase reporter, MG132, 8 h; 100% = twice DMSO control signal;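 active = mean replicate activation of at least 50% with a set share of replicates each reaching 50%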;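 also: 0% = median of the neutral control wells and 100% = twice that signal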
T cruzi inh – T. cruzi replication inhibition. T. cruzi beta-gal in NIH3T3, luminescence, 90 h. inhibition, % (no concentration beside the values). hit rate 1.4% among 300,000. AID 1885;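 active = mean inhibition across valid replicates above about 55%, limit read from the data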;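 also: signal also drops with host cell toxicity which is not excluded here; 0% = plate median of DMSO wells and 100% = zero luminescence signal; higher percent means less beta-gal luminescence so fewer parasites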
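Assay system: NIH/3T3 fibroblasts plus reporter T. cruzi. Amount: NIH/3T3 cells, 5,000 per well. Buffer or medium: DMEM, 2% fetal bovine serum. Doses: compound pinned at 50 nL/well, DMSO. Schedule: ≥90 h infection period, 3 h prior cell attachment. Signal: luminescent β-galactosidase signal after 60 min lysis. Read-out: parasite load inhibition, %.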
CaV13 FRET inh – Disruptors of the CACNA1D IQ motif to Ca2+-dependent inactivation inhibitor domain association, primary screening, Förster resonance energy transfer in intact living …. HEK cells, CFP/YFP FRET ICDI-IQ, plate reader, 10 min; percent FRET-ratio fall versus neutral wells. inhibition, % at 12.3 µM. hit rate 0.098% among 340,000. AID 743397;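 active = mean replicate inhibition of at least 30% and at least 1% of replicates passing that level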;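 also: 0% = median of the neutral control wells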
Glyco luc inh – blocks N-linked glycosylation in D54 reporter cells; hit rate 0.23% among 360,000; reporter increase, % at 12.5 µM; AID 588692; D54 ERlucT glycosylation luciferase reporter, 24 h; percent of 100 nM tunicamycin response;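 active = mean luciferase reporter signal, scaled so untreated is 0 and the glycosylation-blocking control 100, at or above a set limit in every replicate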;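 also: luciferase carries N-glycosylation sites so blocking glycosylation raises the light; 0% = median of neutral control wells and 100% = median of 100 nM tunicamycin wells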
PfHsp90 set2 – inhibits growth of yeast expressing Plasmodium falciparum Hsp90; AID 504621; S. cerevisiae expressing PfHsp90, BacTiter-Glo ATP, 48 h; yeast lacking PDR1 and PDR3 efflux regulators; hit rate 0.32% among 310,000; inhibition, % at 9.4 µM;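 active = every replicate shows inhibition above about 80%, whatever the replicate mean, limit read from the data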;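 also: 0% = DMSO neutral controls and 100% = 20 µM radicicol positive controls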
PvdQ inh – P. aeruginosa PvdQ acylase inhibition; inhibition, % at 10 µM; hit rate 0.063% among 340,000; purified PvdQ acylase, fluorescence plate reader; in the data active = inhibition above about 30%, passing the limit was not always enough;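 also: 0% = vehicle neutral wells and 100% = reference inhibitor wells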
Starred values were filed as active, the others as inactive; u = inconclusive; x = no result shown.

SMILES | HSF1 activator | T cruzi inh | CaV13 FRET inh | Glyco luc inh | PfHsp90 set2 | PvdQ inh
CCCCCCCCNS(=O)(=O)CCNCc1ccco1 | x | x | -8.5 | -0.5 | 0.5 | -10.3
COc1ccccc1Cc1c(C(C)(C)C)nc2c(C)cc(Br)cn12 | x | x | -7.5 | x | x | x
CCCCCCCCN1C(=O)[C@@H](CC(=O)NCc2cccs2)C[C@@]2(C(=O)OC)C1=C[C@H](C1CCCC1)O[C@@H]2C | x | x | -8.5 | x | x | x
N#C/C(=C\c1cn(Cc2ccc(F)cc2)c2ccccc12)C(=O)NCc1ccco1 | 15.5 | -6.2 | -5.8 | -3.3 | 3.7 | -8.5
CCOc1ccc(NCC(=O)c2ccc(C)cc2)cc1 | -59.9 | 56.7* | -4.7 | 2.5 | 13.0 | 9.4
CC(C)(C)C(=O)Cn1c(=N)n(Cc2ccccc2Cl)c2ccccc21 | -5.4 | 57.4* | -3.3 | -4.0 | 38.2 | -22.2
CCCCC(=O)N(C)c1c(C)nc2ccc(C(=O)N3CCNC(=O)C3)cn12 | x | x | -11.7 | 0.7 | x | x
Cc1c(C(=O)OCC(C)C)[nH]c2c1C(=O)CC(c1cccs1)C2 (centres undefined) | -9.7 | 54.7* | -4.5 | 21.0 | 30.0 | -16.0
N#Cc1cccc(NC(=O)CSc2ccc3c4c(cccc24)C(=O)c2ccccc2-3)c1 | 16.6 | 1.3 | -13.5 | -2.7 | 6.8 | -0.5
C=C1[C@@H](O)[C@H](Cc2ccccc2)N(Cc2ccccc2Br)S1(=O)=O | x | x | -7.8 | 6.8 | 0.2 | 7.7
C[C@@H]1CCCCO[C@H](CN(C)S(=O)(=O)c2cn(C)cn2)[C@@H](C)CN([C@H](C)CO)C(=O)c2cc(NC(=O)CCCN(C)C)ccc2O1 | x | x | -5.7 | x | x | x
O=C1CC(c2ccccc2)CC(O)=C1C=Nc1ccccc1 (centres undefined) | 119.2* | -28.2 | 2.6 | 0.3 | 25.1 | -7.9
Cc1ccccc1OCC(=O)NCCNC(=O)c1cccnc1 | -37.3 | 3.5 | -19.8 | 0.8 | 6.6 | -3.8
CN(C)CCCN(C(=O)c1ccco1)c1nc(-c2ccc(Cl)cc2)cs1 | 19.6 | 56.5* | -21.5 | 3.7 | 9.9 | 1.5
COC(=O)CCC(=O)OC1(C)C(=O)C2=CN(Cc3ccc(OC)cc3)C(c3ccc(OC)cc3)=CC2=C(Br)C1=O (centres undefined) | 10.2 | 15.4 | -9.8 | 6.5 | -0.9 | -17.7
CCCOc1ccc(N2C(=O)CC(N(Cc3ccc(OC)cc3)C(=S)Nc3ccccc3)C2=O)cc1 (centres undefined) | 21.7 | 26.9 | -9.5 | -1.6 | -7.9 | -14.3
Cc1ccc(S(=O)(=O)NC(=O)Nc2ccc(Cl)cn2)cc1 | 5.7 | -11.8 | -8.2 | -2.8 | 12.5 | -2.8
CCN(C(=O)CN1C(=O)S/C(=C\C=C\c2ccccc2)C1=O)C1CCS(=O)(=O)C1 (centres undefined) | 86.3* | 27.9 | -7.2 | 4.4 | -14.0 | -0.2
CC1=NC2=CC=CC3=NC(C(Cl)(Cl)Cl)=NC(=N1)N23 | x | x | -3.0 | x | x | x
COc1cccc(CC2(CO)CCCN(Cc3ccc(C)s3)C2)c1 (centres undefined) | -13.7 | 57.9* | -2.0 | -1.9 | 2.0 | 7.1
CC1CCN(S(=O)(=O)c2cccc(C(=O)NCc3cccs3)c2)CC1 | 0.4 | -11.2 | x | -2.1 | 1.3 | -17.4
NC(N)=N/N=C/c1ccc(OCc2ccccc2)c(OCc2ccccc2)c1 | -3.5 | -0.4 | -4.7 | -20.0 | -20.8 | -0.5
O=[N+]([O-])c1ccc(COc2ccc(-c3[nH]ncc3-c3ccc(Cl)cc3)c(O)c2)cc1 | 39.4 | 38.0 | -4.7 | -9.7 | 3.6 | 6.0
Brc1ccc(-c2csc(N3CCCCCC3)n2)cc1 | 4.8 | -33.2 | -2.3 | -1.0 | -34.0 | -9.8
CC(C)c1ccc(-c2cc(C(=O)N3N=C(C(F)F)CC3(O)C(F)F)c3ccccc3n2)cc1 (centres undefined) | 48.0 | 69.3* | -8.2 | -5.9 | 111.2* | -7.6
SMILES | HSF1 activator | T cruzi inh | CaV13 FRET inh | Glyco luc inh | PfHsp90 set2 | PvdQ inh
c1ccc(Cc2noc(CN3CCN(Cc4ccc5c(c4)OCO5)CC3)n2)cc1 | 12.8 | 46.9 | -4.1 | 1.6 | -16.7 | -5.0
O=C(NCC1CCN(C(=O)C(=O)c2cccs2)CC1)c1ccc2ccccc2c1 | x | x | -8.5 | x | x | x
Cc1ccc(OCC(=O)N2CCc3ccccc3C2)c(Br)c1 | 76.1* | 10.7 | -14.8 | -0.9 | -10.7 | 7.6
CCOC(=O)Nc1nc2ccc(Cn3cccc3)cc2[nH]1 | -6.8 | x | -5.4 | 22.4 | 3.9 | -16.1
O=C(Cn1nc(-c2nn(CC(=O)c3ccccc3)c3[n+]2CCCCC3)[n+]2c1CCCCC2)c1ccccc1 | -7.6 | 8.9 | -4.1 | 1.2 | x | x
C[C@H](CO)N1C[C@H](C)[C@H](CN(C)C(=O)Nc2ccc(N3CCCCC3)cc2)OCc2cnnn2CCCC1=O | x | x | -5.4 | x | x | x
COC(=O)[C@]12C[C@H](CC(=O)NCCC(C)C)C(=O)N(Cc3ccccc3)C1=C[C@H](C(C)(C)C)O[C@@H]2C | x | x | -3.9 | x | x | x
CC(=O)/C(=N/Nc1ccc(Br)cc1)Sc1cccc2cccnc12 | 67.4* | 1.8 | -3.1 | -2.4 | 3.6 | 0.0
CSc1ccc(CN2CCC2(C)C(=O)NCc2cccc(C(F)(F)F)c2)cc1 (centres undefined) | x | x | -5.7 | -3.1 | x | x
Cc1cc(C)c(C#N)c(SCC(=O)C(C)(C)C)n1 | 12.7 | 71.8* | -2.0 | -0.8 | -14.1 | 3.3
Cc1c(OCC(=O)NCCCn2ccnc2)ccc2c3c(c(=O)oc12)CCCC3 | 57.2* | 11.8 | -2.1 | 0.4 | 7.7 | -14.4
CCN(CC)c1nc2c3c(nc4c(c3c1C#N)CC(=O)N4c1ccc(Cl)cc1)NC(C)=N2 | 7.6 | -14.9 | -3.8 | 2.2 | 4.9 | -11.0
COCCN1C(=O)CSCC1(C)C(=O)NC(C)C (centres undefined) | x | x | -11.0 | x | x | x
COC(=O)C1=CN(c2ccc(F)cc2)C=C(C(=O)OC)C1c1ccc([N+](=O)[O-])cc1 | -8.4 | u | -5.3 | -4.2 | -4.7 | -0.3
O=C(Nc1ccc(Br)cc1)c1cc([N+](=O)[O-])cc([N+](=O)[O-])c1 | -4.5 | 71.4* | -1.5 | -1.5 | 6.7 | -2.8
CN(C)CCCN(C(=O)c1ccc2c(c1)CCCC2)c1nc2c(F)cccc2s1 | 18.4 | 58.2* | -2.0 | 5.5 | 9.0 | -2.8
C[C@H](c1ccccc1)N1C[C@@H](COCc2ccccc2)Oc2cccc(N3CCCCC3)c2S1(=O)=O | x | x | -4.7 | x | x | x
COc1ccc(NC(=O)c2sccc2C)cn1 | 69.9* | -15.2 | 2.2 | 1.8 | 12.4 | 1.9
Cc1ccc(Cn2cc(S(=O)(=O)c3ccc(Cl)cc3)c(=O)c3cc(F)ccc32)cc1 | 78.7* | 25.0 | -5.2 | -3.5 | -21.1 | -8.8
CC(C)(C)c1nnc2sc(SCC(=O)c3ccc4c(c3)OCCO4)nn2c1=O | -11.8 | -11.8 | -2.5 | 39.8* | 12.0 | 12.2
COc1ccc(-n2c(=S)[nH]c3cc(C(=O)NC4CCCCC4)ccc3c2=O)c(OC)c1 | 59.7* | -4.1 | -2.9 | 22.1 | 6.9 | -10.7
O/N=C(/CCc1ccccc1)c1ccc2c(c1)OCCO2 | 55.2* | -7.1 | 1.6 | 2.1 | -20.6 | 1.6
Cc1ccc(Nc2nc(N)nc(CCl)n2)c(C)c1 | -58.8 | 57.4* | -4.2 | -5.1 | 7.1 | -7.0
CCOC(=O)c1c(-c2ccccc2)c2cc(OC)ccc2n1CCCN(C)C | -9.1 | 59.1* | -3.4 | 6.4 | 5.9 | -9.3
